{"source": "ChEMBL document CHEMBL5365494", "about": "“Bis-6-amidino-benzothiazole Derivative that Cures Experimental Stage 1 African Trypanosomiasis with a Single Dose” (J Med Chem, 2023)", "key": {"[1]": {"tested_on": "Trypanosoma brucei brucei", "assay": "Antitrypanosomal activity against stage-1 bioluminescent Trypanosoma brucei brucei GVR35-VSL2 expressing red-shifted luciferase infected in BALB/c mouse assessed as parasite killing by measuring reduction in bioluminescent signal at 20 mg/kg, ip administered as single dose starting from 4 days post infection and measured on 3 to 7 days by luciferase based bioluminescence assay", "assay_type": "functional, organism-based", "conditions": "time 3-7 day", "procedure,_shortened": "(§1)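 BALB/c mice infected with 30,000 bioluminescent bloodstream-form T. brucei; dosing i.p. or oral from 4 days post-infection, single or once daily for 4 days. Monitored by in vivo imaging after i.p. d-luciferin 150 mg kg⁻¹ under isoflurane, with total body flux from dorsal plus ventral images. Cure required negativity by both in vivo and ex vivo imaging.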"}, "[2]": {"tested_on": "Trypanosoma brucei brucei", "assay": "(§2) Antitrypanosomal activity against stage-1 bioluminescent Trypanosoma brucei brucei GVR35-VSL2 expressing red-shifted luciferase infected in BALB/c mouse assessed as reduction in parasite growth by measuring curation rate at 20 mg/kg, po administered once daily for 4 days starting from 4 days post infection by luciferase based bioluminescence assay relative to control", "assay_type": "functional", "set-up": "scale not given: the % may be the effect or the level left", "conditions": "time 4 day", "procedure,_shortened": "as §1"}, "Trypanosoma brucei [3]": {"tested_on": "Trypanosoma brucei", "assay": "Antitrypanosomal activity against blood stream form of Trypanosoma brucei 221a variant assessed as parasite growth inhibition measured after 48 hrs by resazurin dye based fluorescence analysis", "assay_type": "functional, organism-based", "procedure,_shortened": "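Bloodstream-form T. b. brucei 221a (MiTat1.2a) in modified Iscove's medium at 37 °C, started at 2.5×10^4 mL^-1 with a concentration range. After 48 h, resazurin was added for a further 16 h. Fluorescence read at ex 545/em 590 nm. EC50 and EC90 taken from three independent replicates.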"}, "[4]": {"assay": "Toxicity in BALB/c mouse infected with bioluminescent Trypanosoma brucei brucei GVR35-VSL2 expressing red-shifted luciferase assessed as hunching in animal at 20 mg/kg, po administered once daily for 4 days", "assay_type": "organism-based", "conditions": "in vivo, 96 h, time 4 day", "procedure,_shortened": "(§3)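 Infected BALB/c mice (bioluminescent T. brucei, 30,000 parasites) dosed i.p. or orally once daily for 4 days starting day 4 post-infection; observed for piloerection, hunching, shaking, lack of activity and body weight change.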"}, "[5]": {"assay": "Drug localization in nucleus of Trypanosoma brucei bloodstream form at 10 ug/ml measured for 180 mins by fluorescence microscopy", "assay_type": "ADME, subcellular", "conditions": "3 h, dose 10 µg/ml", "procedure,_shortened": "(§4)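 Bloodstream-form T. brucei incubated with compound 10 μg mL⁻¹ for 60 or 180 min or 24 h; fixed in 4% PFA, mounted with DAPI, imaged by fluorescence microscopy (ex 550/em 585 nm).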"}, "[6]": {"assay": "Drug localization in kinetoplast of Trypanosoma brucei bloodstream form at 10 ug/ml measured for 180 mins by fluorescence microscopy", "assay_type": "ADME, subcellular", "conditions": "3 h, dose 10 µg/ml", "procedure,_shortened": "as §4"}, "[7]": {"assay": "Metabolic stability in mouse liver microsomes assessed as half life at 1 uM measured upto 60 mins in presence of NADPH by LC-MS/MS analysis", "assay_type": "ADME, Microsome", "conditions": "1 h"}, "[8]": {"assay": "Toxicity in BALB/c mouse infected with bioluminescent Trypanosoma brucei brucei GVR35-VSL2 expressing red-shifted luciferase assessed as lack of activity in animal at 0.25 to 20 mg/kg, ip administered once daily for 4 days", "assay_type": "organism-based", "conditions": "in vivo, 96 h, dose 0.25-20 mg/kg, time 4 day", "procedure,_shortened": "as §3"}, "[9]": {"tested_on": "Trypanosoma brucei brucei", "assay": "as §2, with “growth without relapse” for “growth by measuring curation rate”, “at 5 to” for “at”, “mg/kg, ip” for “mg/kg, po”, “assay” for “assay relative to control”", "assay_type": "functional, organism-based", "conditions": "dose 5-20 mg/kg, time 4.0 day", "procedure,_shortened": "as §1"}, "Plasmodium falciparum": {"tested_on": "Plasmodium falciparum", "assay": "Antiplasmodial activity against Plasmodium falciparum 3D7 infected in human erythrocytes assessed as inhibition of asexual parasite development measured after 96 hrs by fluorescence based assay", "assay_type": "functional, organism-based", "conditions": "3D7, Erythrocyte", "procedure,_shortened": "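3D7 asexual parasites in human erythrocytes (RPMI 1640, 0.5% Albumax II, 50 μM hypoxanthine, 2 mM L-glutamine, 5% CO2), 2% parasitemia/1% hematocrit; compound in DMSO dilutions, 96 h at 37 °C. Freeze-thaw, SYBR green lysis buffer, 1 h, fluorescence ex 485/em 535 nm. Normalized to DMSO and 1 μM dihydroartemisinin; EC50 from triplicate independent dose-response curves.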"}, "[10]": {"assay": "Drug uptake in blood stream form of Trypanosoma brucei at 10 ug/ml incubated for 6 hrs in presence of bafilomycin Al by fluorescence microscopy", "assay_type": "ADME, tissue-based", "conditions": "dose 10 µg/ml", "procedure,_shortened": "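Bloodstream-form T. brucei incubated 6 h with compound 10 μg mL⁻¹ with or without 8 nM BafA1, then imaged by fluorescence microscopy.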"}, "[11]": {"tested_on": "Trypanosoma brucei brucei", "assay": "Antitrypanosomal activity against stage-1 bioluminescent Trypanosoma brucei brucei GVR35-VSL2 expressing red-shifted luciferase infected in BALB/c mouse assessed as reduction in parasite growth at 2 mg/kg, ip administered as single dose for 1 day starting from 4 days post infection by luciferase based bioluminescence assay", "assay_type": "functional, organism-based", "procedure,_shortened": "as §1"}, "[12]": {"assay": "Drug localization in lysosomes of Trypanosoma brucei bloodstream form at 10 ug/ml by fluorescence microscopy", "assay_type": "ADME, subcellular, Lysosome", "conditions": "TDE = time-dependent effect, time 1-24 hrs, dose 10 µg/ml", "procedure,_shortened": "as §4"}, "[13]": {"assay": "Apparent permeability across apical to basolateral side in MDCK-MDR1 cells at 10 uM measured for 60 mins by LC-MS/MS analysis", "assay_type": "ADME, cell-based, Canis lupus familiaris", "conditions": "dog", "procedure,_shortened": "(§5)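 MDCKII-hMDR1 monolayers on inserts, compound 10 μM (1% DMSO) in duplicate, 60 min at 37 °C, bidirectional, with and without elacridar 2 μM. Amprenavir as P-gp control, Lucifer yellow for monolayer integrity; compound quantified by LC–MS/MS.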"}, "[14]": {"assay": "Toxicity in BALB/c mouse infected with bioluminescent Trypanosoma brucei brucei GVR35-VSL2 expressing red-shifted luciferase assessed as piloerection in animal at 20 mg/kg, po administered once daily for 4 days", "assay_type": "organism-based", "conditions": "in vivo, 96 h, time 4 day", "procedure,_shortened": "as §3"}, "[15]": {"tested_on": "Trypanosoma brucei brucei", "assay": "Antitrypanosomal activity against stage-2 bioluminescent Trypanosoma brucei brucei GVR35-VSL2 expressing red-shifted luciferase infected in CD-1 mouse assessed as reduction in parasite growth at 10 to 20 mg/kg, ip administered daily for 3 days starting from 13 days post infection by bioluminescence based assay", "assay_type": "functional, organism-based", "conditions": "dose 10-20 mg/kg, time 3.0 day"}, "[16]": {"assay": "Toxicity in BALB/c mouse infected with bioluminescent Trypanosoma brucei brucei GVR35-VSL2 expressing red-shifted luciferase assessed as body weight loss at 20 mg/kg, ip administered once daily for 4 days", "assay_type": "organism-based", "conditions": "in vivo, 96 h, time 4 day", "procedure,_shortened": "as §3"}, "Trypanosoma brucei [17]": {"tested_on": "Trypanosoma brucei", "assay": "Antitrypanosomal activity against blood stream form of Trypanosoma brucei 221a variant assessed as parasite growth inhibition at 0.3 nM preincubated for 24 hrs followed by subculturing with fresh medium with compounds and measured after 6 days by resazurin dye based fluorescence analysis", "assay_type": "functional, organism-based", "conditions": "time 7.0 day", "procedure,_shortened": "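Bloodstream-form T. brucei seeded in flasks at 10^5 mL^-1 with a range of compound concentrations. Every 24 h parasites were sub-cultured back to 10^5 mL^-1 in continued compound presence, through day 10. Growth reported as cumulative parasite number. In a washout arm, parasites were exposed for 3 days, moved to compound-free medium and followed for 12 days.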"}, "[18]": {"assay": "Toxicity in BALB/c mouse infected with bioluminescent Trypanosoma brucei brucei GVR35-VSL2 expressing red-shifted luciferase assessed as hunching in animal at 0.25 to 20 mg/kg, ip administered once daily for 4 days", "assay_type": "organism-based", "conditions": "in vivo, 96 h, dose 0.25-20 mg/kg, time 4 day", "procedure,_shortened": "as §3"}, "[19]": {"assay": "Apparent permeability across basolateral to apical side in MDCK-MDR1 cells at 10 uM measured for 60 mins by LC-MS/MS analysis", "assay_type": "ADME, cell-based, Canis lupus familiaris", "conditions": "dog, mdck-mdr1, 1 h, 10 µM", "procedure,_shortened": "as §5"}, "Trypanosoma brucei [20]": {"tested_on": "Trypanosoma brucei", "assay": "Induction of tetracycline dependent drug resistant in Trypanosoma brucei MiTat 1.2, clone 221a assessed as outgrowth of resistant parasites at 1 to 2 ng/ml measured for 10 days", "assay_type": "functional", "conditions": "dose 1-2 ng/ml, time 10.0 day"}}, "note": "Calls of active or inactive are those of the source. No cut-off for these calls is given here.", "data": [{"smiles": "CS(=O)(=O)O.CS(=O)(=O)O.N=C(N)c1ccc2nc(C3CCC(c4nc5ccc(C(=N)N)cc5s4)CC3)sc2c1", "note": "(configuration not stated)", "values": [{"measurement": "Activity", "setting": "[1]", "value": "Active"}, {"measurement": "Activity", "setting": "[2]", "value": 20, "unit": "%"}, {"measurement": "EC50", "setting": "Trypanosoma brucei [3]; 48 h", "value": 1, "unit": "nM"}, {"measurement": "EC90", "setting": "Trypanosoma brucei [3]; time 48 hrs", "value": 1, "unit": "nM"}, {"measurement": "Activity", "setting": "[4]", "value": "Non-Toxic"}, {"measurement": "Drug uptake", "setting": "[5]", "value": "Not Active"}, {"measurement": "Drug uptake", "setting": "[6]", "value": "Not Active"}, {"measurement": "t1/2", "setting": "[7]", "value": "> 1", "unit": "h"}, {"measurement": "Activity", "setting": "[8]", "value": "Non-Toxic"}, {"measurement": "Activity", "setting": "[9]", "value": "Active"}, {"measurement": "EC50", "setting": "Plasmodium falciparum", "value": 25.3, "unit": "nM"}, {"measurement": "Drug uptake", "setting": "[10]", "value": "Not Active"}, {"measurement": "Activity", "setting": "[11]", "value": "inactive"}, {"measurement": "Drug uptake", "setting": "[12]", "value": "Tde"}, {"measurement": "Papp A→B at 1 h, 10 µM", "setting": "[13]", "value": "< 0.1", "unit": "×10⁻⁶ cm/s"}, {"measurement": "Activity", "setting": "[14]", "value": "Non-Toxic"}, {"measurement": "Activity", "setting": "[15]", "value": "inactive"}, {"measurement": "Activity", "setting": "[16]", "value": "< 10", "unit": "%"}, {"measurement": "Activity", "setting": "Trypanosoma brucei [17]", "value": "Active"}, {"measurement": "Activity", "setting": "[18]", "value": "Non-Toxic"}, {"measurement": "Papp", "setting": "[19]", "value": "0.4 10^-6 cm/s"}, {"measurement": "Activity", "setting": "Trypanosoma brucei [20]", "value": "inactive"}]}]}
